Test [1] is described as follows: Cytotoxicity against drug-resistant human KB31 cells after 72 hrs by MTS reduction assay. It is filed as functional, cell-based. Conditions: KB 3-1, 72 h, in the assay text read “drug-sensitive” for “drug-resistant”. The method in brief:
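KB-3-1 cells grown as monolayers in DMEM with 10% FBS at 37 °C and 5% CO2, harvested by trypsin at 70-80% confluence and seeded at 4 × 10^3/well for 24 h. Dilutions of DMSO stock in medium were added (DMSO ≤0.25% final, also in controls), six wells per concentration, for 72 h. Viable cells were read by MTS/PMS, 50 min, A492. IC50 came from three passages.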
For orientation: Formazan colour is commonly taken as a measure of viable cells.

The nature of test [2]: Cytotoxicity against multidrug-resistant human KBV1 cells after 72 hrs by MTS reduction assay. It is filed as functional, cell-based. Conditions: KB-V1, 72 h. The method in brief:
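KB-V1 multidrug-resistant line (P-170 glycoprotein) kept without vinblastine, using passages 5-15, in DMEM/10% FBS at 37 °C and 5% CO2. Cells were trypsinized at 60-70% confluence and seeded at 7 × 10^3/well for 24 h. Compound was added in medium (DMSO ≤0.25%), six replicates per concentration, for 72 h. Read-out was MTS/PMS, 50 min, A492. IC50 came from three separate passages.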

The nature of test [3]: Resistance index, ratio of IC50 for human KBV1 cells to IC50 for human KB31 cells. It counts as functional. Summed up:
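Ratio of the IC50 in KB-V1 cells to the IC50 in parental KB-3-1 cells, each from a 72-h MTS/PMS proliferation assay (A492) run in parallel under the same dosing conditions (DMSO ≤0.25%, six replicates per concentration, three separate determinations).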

pIC50: −log10 of the molar value.

Take `COc1ccc2c3c(c4cc(OC)c(OC)cc4c2c1)[C@@H](O)[C@H]1CCC[N+]1([O-])C3` (stereo not given in full): the pIC50 (commonly the negative decadic logarithm of the IC50, by convention in mol/L) in test [1] was 7.00; in test [2] it was 6.80.

Consider `COc1ccc(C2=C(c3ccc(OC)c(OC)c3)C[C@H]3CCC[N+]3([O-])C2)cc1` (stereo not given in full), for which the figures for the pIC50 in test [1] and in test [2] were 5.59 and 5.48, respectively.

`COc1ccc2c3c(c4cc(OC)c(OC)cc4c2c1)C[C@H]1CCC[N+]1([O-])C3` (stereo not given in full): the pIC50 in test [1] is 6.96; in test [2] it was 6.80.

As to `COC(=O)c1ccccc1-c1c2ccc(=N)cc-2oc2cc(N)ccc12.Cl` [RHODAMINE123], the values for the pIC50 in test [1] and in test [2] were 5.85 and < 3.30, respectively. Further, the Ratio in test [3] stood at 500.

Regarding `CC[C@]1(O)C[C@@H]2CN(CCc3c([nH]c4ccccc34)[C@@](C(=O)OC)(c3cc4c(cc3OC)N(C)[C@H]3[C@@](O)(C(=O)OC)[C@H](OC(C)=O)[C@]5(CC)C=CCN6CC[C@]43[C@@H]65)C2)C1` [VINBLASTINE], in test [3], the Ratio worked out at 210.

The values are drawn from ChEMBL document CHEMBL1142555, “Cytotoxic activity of some phenanthroindolizidine N-oxide alkaloids from Cynanchum vincetoxicum” (J Nat Prod, 2000).
